The source of these data is ChEMBL document CHEMBL4706562, “Design, synthesis and evaluation of covalent inhibitors of DprE1 as antitubercular agents” (Eur J Med Chem, 2020).

Data set [1] concerns the target T1, Decaprenylphosphoryl-beta-D-ribose oxidase (Mycobacterium tuberculosis (strain ATCC 25618 / H37Rv), UniProt P9WJF1).
T1 sequence (P9WJF1 whole entry): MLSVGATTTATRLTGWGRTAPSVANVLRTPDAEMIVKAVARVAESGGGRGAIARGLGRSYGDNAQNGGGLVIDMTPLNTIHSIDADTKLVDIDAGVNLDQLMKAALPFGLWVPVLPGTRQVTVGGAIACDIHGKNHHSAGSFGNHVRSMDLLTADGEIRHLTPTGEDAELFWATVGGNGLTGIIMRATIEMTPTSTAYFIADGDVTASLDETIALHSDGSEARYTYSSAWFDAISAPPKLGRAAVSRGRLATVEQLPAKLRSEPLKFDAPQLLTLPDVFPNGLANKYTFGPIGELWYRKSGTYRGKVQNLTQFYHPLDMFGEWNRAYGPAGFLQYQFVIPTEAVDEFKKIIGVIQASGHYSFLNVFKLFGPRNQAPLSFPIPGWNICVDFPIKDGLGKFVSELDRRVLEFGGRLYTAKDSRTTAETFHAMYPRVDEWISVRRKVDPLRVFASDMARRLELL
Kind of data set: Inhibition of Mycobacterium tuberculosis DprE1 expressed in Escherichia coli BL21 (DE3) cells assessed as formation of resorufin using FPR as substrate by Amplex Red hydrogen/peroxidase coupled assay.

Data set [2] concerns Mycobacterium tuberculosis. Kind of data set: Antimycobacterial activity against Mycobacterium tuberculosis H37Rv ATCC 25618 assessed as inhibition of visible bacterial growth by MABA assay. It counts as functional. The gist of the method:
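Inoculum adjusted to 1.0 McFarland, diluted 1:20 in Middlebrook 7H9 with 10% OADC and 0.2% glycerol. Compounds taken from 1.0 mg/mL DMSO stocks and serially diluted two-fold. Microplate alamar blue read-out: blue to pink marks growth, colours recorded after 24 h. MIC taken as the lowest concentration giving no colour change. PBTZ169 served as positive control.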
In general terms: Resazurin is reduced to fluorescent resorufin, in cell work by metabolically active cells.

Data set [3] can be described thus: Half life of the compound in PBS assessed as parent compound remaining by HPLC analysis. The format is physicochemical.
The nature of data set [4]: Reactivity of compound towards methyl thioglycolate in PBS measured after 48 hrs by LC/MS/MS. It counts as physicochemical. The following applies: buffer. The method, boiled down: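 Test compound and methyl thioglycolate co-incubated at 37 °C in 50 mM PBS, pH 7.4. The reaction was followed by TLC, and aliquots were injected into LC-MS/MS at set intervals over 48 h. Electrospray positive-ion mass spectra detected MT adducts, and half-life was determined.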

Data set [5] concerns the target T2, Decaprenylphosphoryl-beta-D-ribose oxidase (Mycobacterium tuberculosis (strain ATCC 25618 / H37Rv)) (UniProt P9WJF1).
T2 sequence (whole entry): T1 sequence (P9WJF1 whole entry)
Kind of data set: Inhibition of Mycobacterium tuberculosis H37Rv DprE1 assessed as increase in trehalose dimycolates at 10 x MIC preincubated for 24 hrs using [14C]acetate by TLC based metabolic labelling assay relative to control. The gist of the method: (§1)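 M. tuberculosis H37Rv cultures labelled with [14C]acetate for 24 h. […] Lipids extracted and resolved by TLC, with TDM/TMM compared to untreated control cells. BTZ043 and PBTZ169 served as control inhibitors.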

Data set [6] has as its target T2, Decaprenylphosphoryl-beta-D-ribose oxidase (Mycobacterium tuberculosis (strain ATCC 25618 / H37Rv)). Kind of data set: Inhibition of Mycobacterium tuberculosis H37Rv DprE1 assessed as increase in trehalose monomycolates at 10 x MIC preincubated for 24 hrs using [14C]acetate by TLC based metabolic labelling assay relative to control. The gist of the method:
as §1

Data set [7] has the same target. Kind of data set: Inhibition of Mycobacterium tuberculosis H37Rv DprE1 assessed as increase in trehalose dimycolates at 100 x MIC incubated for 24 hrs using [14C]acetate by TLC based metabolic labelling assay relative to control. The method, boiled down:
as §1

The target is the same in data set [8]. As to the kind of experiment: Inhibition of Mycobacterium tuberculosis H37Rv DprE1 assessed as increase in trehalose monomycolates at 100 x MIC incubated for 24 hrs using [14C]acetate by TLC based metabolic labelling assay relative to control. The gist of the method: as §1
Data set [9] has the same target. Kind of data set: Inhibition of Mycobacterium tuberculosis DprE1 expressed in Escherichia coli BL21 (DE3) cells assessed as formation of resorufin using FPR as substrate at 20 uM by Amplex Red hydrogen/peroxidase coupled assay. Further details: scale not given: the % may be the effect or the level left.
Data set [10] has the same target. Kind of data set: Binding affinity to trypsin digested Mycobacterium tuberculosis DprE1 protein assessed as Cys387 adduct formation with 387-CVDFP-391 sequence at 300 uM by measuring retention time by LC/MS analysis.
Data set [11] has the same target. As to the kind of experiment: Covalent binding affinity to Mycobacterium tuberculosis DprE1 assessed as adduct formation by measuring 490 Da shift increase in molecular weight at 100 uM by Mass spectrometry analysis.
The target is the same in data set [12]. As to the kind of experiment: Covalent binding affinity to Mycobacterium tuberculosis DprE1 assessed as adduct formation by measuring 460 Da shift increase in molecular weight at 100 uM by Mass spectrometry analysis.
Data set [13] shares this target. Kind of data set: Binding affinity to trypsin digested Mycobacterium tuberculosis DprE1 protein assessed as Cys387 adduct formation with 385-NICVDFPIL-393 sequence at 300 uM by measuring retention time by LC/MS analysis.

In brackets after ≈: the same amount, converted by molar mass. Activity calls are given as the source filed them. No cut-off for these calls is given here.

For the compound `CN(C)C(=O)/C=C/c1cc(C(F)(F)F)cc2c(=O)nc(N3CCN(CC4CCCCC4)CC3)sc12`, the IC50 in data set [1] worked out at 1250 nM. Further, in [2], the MIC is above 20 µM. For the same compound, in data set [3], the half-life was above 48 h. Besides, the outcome in data set [4] was Active.
Consider `N#CCCc1cc(C(F)(F)F)cc2c(=O)nc(N3CCN(CC4CCCCC4)CC3)sc12`, for which, in data set [1], the IC50 was 13200 nM. Moreover, the MIC in [2] was above 9 µM.
In the same order, the values of `N#Cc1ncc2c(=O)nc(N3CCN(CC4CCCCC4)CC3)sc2n1` are above 20000 nM and 6.73 µM (≈ 2.49 µg/mL).
Turning to `O=c1nc(N2CCN(CC3CCCCC3)CC2)sc2nc(Cl)ncc12`, the IC50 in data set [1] is above 20000 nM. In addition, the minimal inhibitory concentration (MIC) in data set [2] is above 20 µM. Also, in [3], the half-life was 4 h. The result in data set [4] was Active.
With `O=c1nc(N2CCN(CC3CCCCC3)CC2)sc2c(Br)cc(C(F)(F)F)cc12`, in [1], the IC50 came to 1840 nM. Further, the MIC in data set [2] was 0.16 µM (≈ 0.0785 µg/mL). The outcome in [5] and in [6] was Active.
With `O=c1nc(N2CCN(CC3CCCCC3)CC2)sc2c([N+](=O)[O-])cc(C(F)(F)F)cc12` [MACOZINONE], the outcome in [7] and in [8] was Active.
With `O=c1nc(N2CCN(CC3CCCCC3)CC2)sc2c(Cl)cc(C(F)(F)F)cc12`, in [1], the IC50 was determined as 920 nM. Besides, in data set [2], the MIC turned out to be 0.03 µM (≈ 0.0134 µg/mL). The result in [5] and in data set [6] was Active.
`NC(=O)CCc1cc(C(F)(F)F)cc2c(=O)nc(N3CCN(CC4CCCCC4)CC3)sc12`: the IC50 in data set [1] worked out at 16700 nM. The MIC in [2] was above 9 µM.
In the same order, the values of `COC(=O)CCc1cc(C(F)(F)F)cc2c(=O)nc(N3CCN(CC4CCCCC4)CC3)sc12` are 5400 nM and above 9 µM.
With `N#Cc1ccc2c(=O)nc(N3CCN(CC4CCCCC4)CC3)sc2n1`, the IC50 in data set [1] turned out to be 7720 nM. Also, the MIC in [2] was above 12 µM.
With `CNC(=O)/C=C/c1cc(C(F)(F)F)cc2c(=O)nc(N3CCN(CC4CCCCC4)CC3)sc12`, in data set [1], the half-inhibitory concentration (IC50) was determined as 390 nM. For the same compound, the minimal inhibitory concentration (MIC) in data set [2] was 20 µM (≈ 9.89 µg/mL). Besides, the result in data set [7] and in [8] was inactive.
With `C[C@H]1COC2(CCN(c3nc(=O)c4cc(C(F)(F)F)cc([N+](=O)[O-])c4s3)CC2)O1`, the outcome in data set [7] and in data set [8] was Active.
For `O=c1nc(N2CCN(CC3CCCCC3)CC2)sc2c(/C=C/c3ccccn3)cc(C(F)(F)F)cc12`, the MIC in data set [2] was above 20 µM. The Activity in data set [9] was below 70%.
Regarding `COC(=O)C#Cc1cc(C(F)(F)F)cc2c(=O)nc(N3CCN(CC4CCCCC4)CC3)sc12`, in data set [1], the concentration for half-maximal inhibition (IC50) was found to be 140 nM. Also, the MIC in data set [2] came to 10 µM (≈ 4.94 µg/mL). Besides, the half-life in [3] was 1.2 h. The outcome in data set [4] was Active. In addition, the outcome in data set [7] and in data set [8] was inactive. In addition, the result in data set [5] and in data set [6] was Active.
Turning to `N#C/C=C/c1cc(C(F)(F)F)cc2c(=O)nc(N3CCN(CC4CCCCC4)CC3)sc12`, in data set [2], the MIC was above 20 µM. Further, the half-life in data set [3] is 0.2 h. Also, the Activity result is “Active” in [4] and below 70% in data set [9].
On to `N#Cc1cc(C(F)(F)F)cc2c(=O)nc(N3CCN(CC4CCCCC4)CC3)sc12`, for which, in data set [1], the IC50 stood at 1700 nM. In addition, in data set [2], the MIC was 0.16 µM (≈ 0.0698 µg/mL). Further, the half-life in data set [3] is 12 h. Further, the outcome in data set [4] was Active.
In the case of `COC(=O)/C=C/c1cc(C(F)(F)F)cc2c(=O)nc(N3CCN(CC4CCCCC4)CC3)sc12`, the IC50 in [1] was determined as 1240 nM. Further, the MIC in data set [2] was above 20 µM. Further, the half-life in data set [3] is 1 h. The result in data set [4] was Active. In [10], the Retention time stood at 43.3 min. In addition, the result in [11], in [5] and in data set [6] was Active. Further, the outcome in [7] and in data set [8] was inactive.
With `O=c1nc(N2CCN(CC3CCCCC3)CC2)sc2c(I)cc(C(F)(F)F)cc12`, the IC50 in data set [1] is 2350 nM. Besides, the MIC in [2] worked out at 0.63 µM (≈ 0.339 µg/mL).
In the case of `NC(=O)/C=C/c1cc(C(F)(F)F)cc2c(=O)nc(N3CCN(CC4CCCCC4)CC3)sc12`, the IC50 in data set [1] amounted to 200 nM. Further, the MIC in [2] amounted to 20 µM (≈ 9.61 µg/mL). Further, the half-life in [3] is 10 h. Further, the outcome in [4] was Active. The outcome in data set [12], in data set [5] and in data set [6] was Active. The Retention time in data set [13] was 29.3 min. The result in data set [7] and in data set [8] was inactive.

By IC50 is commonly meant the concentration needed to halve the response being measured. Usually MIC stands for the lowest concentration that inhibits growth of the organism. One may read the half-life as the time in which the quantity being followed falls by half.
